Experimental data published in ChEMBL document CHEMBL3244396, “Synthesis and antileukemic activity of 5-substituted 2,3-dihydro-6,7-bis(hydroxymethyl)-1H-pyrrolizine diesters” (J Med Chem, 1977).
≈ marks a conversion by molar mass, not a printed value.

Tests used:
[1] = system: Mus musculus; assay: Toxicity in female CDF1 mouse allografted with mouse P388 cells assessed as animal survival at 3.13 mg/kg, ip administered daily for 9 days as Klucel suspension starting 24 hrs after tumor inoculation; format: organism-based; design: dose 3.13 mg/kg, route intraperitoneal; conditions: in vivo
Outline: (§1)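 P-388 leukemia ascitic fluid inoculated ip. Compound given ip as a suspension in Klucel (hydroxypropylcellulose), once daily for nine doses beginning 24 h post-inoculation. Acute toxicity assessed as toxicity-day survivors per group. Survival was followed up to 30 days, with 30-day survival counted as "cure". Follows NCI screening protocols.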

[2] = system: L1210; assay: Antileukemic activity against mouse L1210 cells allografted in female CDF1 mouse assessed as change in body weight at 3.13 mg/kg, ip administered daily for 9 days as Klucel suspension starting 24 hrs after tumor inoculation; format: functional; conditions: route intraperitoneal
Outline: (§2)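 Ascitic fluid carrying L1210 cells was inoculated ip. Compound was given ip as a Klucel (hydroxypropylcellulose) suspension in nine daily doses, starting 24 h after inoculation. Body-weight difference (treated minus control) was recorded on day 5. Survival was scored as %T/C of mean survival time.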

[3] = system: P388; assay: Antitumor activity against mouse P388 cells allografted in female CDF1 mouse assessed as disease cures by measuring 30-days host survival at 12.5 mg/kg, ip administered daily for 9 days as Klucel suspension starting 24 hrs after tumor inoculation relative to control; format: functional; conditions: route intraperitoneal
Outline: (§3)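 P388 leukemia given as an ascitic fluid cell inoculum, ip, to mice of the strain and sex in each line. Nine daily ip doses were given in a Klucel (hydroxypropylcellulose) suspension, starting 24 h after inoculation. Read-out is median survival time as %T/C, with >125 taken as significant; a "cure" means 30-day survival.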

[4] = system: P388; assay: Antitumor activity against mouse P388 cells allografted in female CDF1 mouse assessed as change in body weight at 6.25 mg/kg, ip administered daily for 9 days as Klucel suspension starting 24 hrs after tumor inoculation; format: functional; conditions: route intraperitoneal
Outline: (§4)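 Ascitic fluid carrying P388 cells was inoculated ip. Compound was given ip in nine daily doses, starting 24 h after inoculation, in Klucel (hydroxypropylcellulose) suspension or in saline with Tween-80. Body-weight difference (treated minus control) was recorded on day 5. Survival was scored as %T/C of median survival time, and 30-day survival counted as cure.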

[5] = Cytotoxicity against human 9KB cells treated as ethanol solution; format: functional; conditions: read-out: ED50 (the source's name)
Outline: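 Compound applied as an ethanol solution; activity read out as ED50 under the general screening protocol.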

[6] = system: P388; assay: Antitumor activity against mouse P388 cells allografted in female CDF1 mouse assessed as disease cures by measuring 30-days host survival at 3.13 mg/kg, ip administered daily for 9 days as Klucel suspension starting 24 hrs after tumor inoculation relative to control; format: functional; conditions: route intraperitoneal; outline: as §3
[7] = system: L1210; assay: Antileukemic activity against mouse L1210 cells allografted in female CDF1 mouse assessed as host mean survival time at 3.13 mg/kg, ip administered daily for 9 days as Klucel suspension starting 24 hrs after tumor inoculation relative to control; format: functional; conditions: route intraperitoneal
Outline: (§5)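 L1210 leukemia given as an ascitic fluid cell inoculum, ip, to mice of the strain and sex in each line. Test material was given ip for nine daily doses starting 24 h after inoculation, in a Klucel (hydroxypropylcellulose) suspension. Read-out is mean survival time as %T/C versus controls, with >125 taken as significant.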

[8] = system: Mus musculus; assay: Toxicity in female CDF1 mouse allografted with mouse P388 cells assessed as animal survival at 12.5 mg/kg, ip administered daily for 9 days as Klucel suspension starting 24 hrs after tumor inoculation; format: organism-based; design: dose 12.5 mg/kg, route intraperitoneal; conditions: in vivo; outline: as §1
[9] = system: P388; assay: Antitumor activity against mouse P388 cells allografted in female BDF1 mouse assessed as change in body weight at 0.78 mg/kg, ip administered daily for 9 days as Klucel suspension starting 24 hrs after tumor inoculation; format: functional; conditions: route intraperitoneal; outline: as §4
[10] = system: P388; assay: Antitumor activity against mouse P388 cells allografted in female BDF1 mouse assessed as disease cures by measuring 30-days host survival at 1.56 mg/kg, ip administered daily for 9 days as Klucel suspension starting 24 hrs after tumor inoculation relative to control; format: functional; conditions: route intraperitoneal; outline: as §3
[11] = system: P388; assay: Antitumor activity against mouse P388 cells allografted in male CDF1 mouse assessed as change in body weight at 200 mg/kg, ip administered daily for 9 days as Klucel suspension starting 24 hrs after tumor inoculation; format: functional; conditions: route intraperitoneal; outline: as §4
[12] = system: Mus musculus; assay: Toxicity in female CDF1 mouse allografted with mouse L1210 cells assessed as animal survival at 6.25 mg/kg, ip administered daily for 9 days as Klucel suspension starting 24 hrs after tumor inoculation measured on fifth day; format: organism-based; design: dose 6.25 mg/kg, route intraperitoneal; conditions: in vivo
Outline: (§6)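 L1210 leukemia passaged as ascitic fluid and inoculated ip. Test agent given ip as a Klucel (hydroxypropylcellulose) suspension, nine daily doses starting 24 h after tumor inoculation. Acute toxicity read as toxicity-day survivors per group (out of 6), recorded on day 5. Animal weight difference T − C was also recorded. Follows NCI screening protocols.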

[13] = system: P388; assay: Antitumor activity against mouse P388 cells allografted in male CDF1 mouse assessed as change in body weight at 100 mg/kg, ip administered daily for 9 days as Klucel suspension starting 24 hrs after tumor inoculation; format: functional; conditions: route intraperitoneal; outline: as §4
[14] = system: P388; assay: Antitumor activity against mouse P388 cells allografted in male CDF1 mouse assessed as change in body weight at 50 mg/kg, ip administered daily for 9 days as Klucel suspension starting 24 hrs after tumor inoculation; format: functional; conditions: route intraperitoneal; outline: as §4
[15] = system: Mus musculus; assay: Toxicity in male CDF1 mouse allografted with mouse P388 cells assessed as animal survival at 100 mg/kg, ip administered daily for 9 days as Klucel suspension starting 24 hrs after tumor inoculation; format: organism-based; design: dose 100 mg/kg, route intraperitoneal; conditions: in vivo; outline: as §1
[16] = system: L1210; assay: Antileukemic activity against mouse L1210 cells allografted in female CDF1 mouse assessed as change in body weight at 12.5 mg/kg, ip administered daily for 9 days as Klucel suspension starting 24 hrs after tumor inoculation; format: functional; conditions: route intraperitoneal; outline: as §2
[17] = system: Mus musculus; assay: Toxicity in male CDF1 mouse allografted with mouse P388 cells assessed as animal survival at 200 mg/kg, ip administered daily for 9 days as Klucel suspension starting 24 hrs after tumor inoculation; format: organism-based; design: dose 200 mg/kg, route intraperitoneal; conditions: in vivo; outline: as §1
[18] = system: Mus musculus; assay: Toxicity in female CDF1 mouse allografted with mouse L1210 cells assessed as animal survival at 3.13 mg/kg, ip administered daily for 9 days as Klucel suspension starting 24 hrs after tumor inoculation measured on fifth day; format: organism-based; design: dose 3.13 mg/kg, route intraperitoneal; conditions: in vivo; outline: as §6
[19] = system: P388; assay: Antitumor activity against mouse P388 cells allografted in male CDF1 mouse assessed as disease cures by measuring 30-days host survival at 50 mg/kg, ip administered daily for 9 days as Klucel suspension starting 24 hrs after tumor inoculation relative to control; format: functional; conditions: route intraperitoneal; outline: as §3
[20] = system: P388; assay: Antitumor activity against mouse P388 cells allografted in female BDF1 mouse assessed as change in body weight at 1.56 mg/kg, ip administered daily for 9 days as Klucel suspension starting 24 hrs after tumor inoculation; format: functional; conditions: route intraperitoneal; outline: as §4
[21] = system: L1210; assay: Antileukemic activity against mouse L1210 cells allografted in female CDF1 mouse assessed as host mean survival time at 6.25 mg/kg, ip administered daily for 9 days as Klucel suspension starting 24 hrs after tumor inoculation relative to control; format: functional; conditions: route intraperitoneal; outline: as §5
[22] = system: L1210; assay: Antileukemic activity against mouse L1210 cells allografted in female CDF1 mouse assessed as change in body weight at 6.25 mg/kg, ip administered daily for 9 days as Klucel suspension starting 24 hrs after tumor inoculation; format: functional; conditions: route intraperitoneal; outline: as §2
[23] = system: Mus musculus; assay: Toxicity in female BDF1 mouse allografted with mouse P388 cells assessed as animal survival at 0.78 mg/kg, ip administered daily for 9 days as Klucel suspension starting 24 hrs after tumor inoculation; format: organism-based; design: dose 0.78 mg/kg, route intraperitoneal; conditions: in vivo; outline: as §1
[24] = system: P388; assay: Antitumor activity against mouse P388 cells allografted in male CDF1 mouse assessed as change in body weight at 25 mg/kg, ip administered daily for 9 days as Klucel suspension starting 24 hrs after tumor inoculation; format: functional; conditions: route intraperitoneal; outline: as §4
[25] = system: Mus musculus; assay: Toxicity in female BDF1 mouse allografted with mouse P388 cells assessed as animal survival at 1.56 mg/kg, ip administered daily for 9 days as Klucel suspension starting 24 hrs after tumor inoculation; format: organism-based; design: dose 1.56 mg/kg, route intraperitoneal; conditions: in vivo; outline: as §1
[26] = system: P388; assay: Antitumor activity against mouse P388 cells allografted in female CDF1 mouse assessed as change in body weight at 3.13 mg/kg, ip administered daily for 9 days as Klucel suspension starting 24 hrs after tumor inoculation; format: functional; conditions: route intraperitoneal; outline: as §4
[27] = system: P388; assay: Antitumor activity against mouse P388 cells allografted in female CDF1 mouse assessed as disease cures by measuring 30-days host survival at 6.25 mg/kg, ip administered daily for 9 days as Klucel suspension starting 24 hrs after tumor inoculation relative to control; format: functional; conditions: route intraperitoneal; outline: as §3
[28] = system: L1210; assay: Antileukemic activity against mouse L1210 cells allografted in female CDF1 mouse assessed as host mean survival time at 12.5 mg/kg, ip administered daily for 9 days as Klucel suspension starting 24 hrs after tumor inoculation relative to control; format: functional; conditions: route intraperitoneal; outline: as §5
[29] = system: Mus musculus; assay: Toxicity in female CDF1 mouse allografted with mouse P388 cells assessed as animal survival at 6.25 mg/kg, ip administered daily for 9 days as Klucel suspension starting 24 hrs after tumor inoculation; format: organism-based; design: dose 6.25 mg/kg, route intraperitoneal; conditions: in vivo; outline: as §1
[30] = system: P388; assay: Antitumor activity against mouse P388 cells allografted in female BDF1 mouse assessed as disease cures by measuring 30-days host survival at 0.78 mg/kg, ip administered daily for 9 days as Klucel suspension starting 24 hrs after tumor inoculation relative to control; format: functional; conditions: route intraperitoneal; outline: as §3
[31] = system: P388; assay: Antitumor activity against mouse P388 cells allografted in female CDF1 mouse assessed as change in body weight at 12.5 mg/kg, ip administered daily for 9 days as Klucel suspension starting 24 hrs after tumor inoculation; format: functional; conditions: route intraperitoneal; outline: as §4

## CNC(=O)OCc1c(COC(=O)NC)c(-c2ccc(F)cc2)n2c1CCC2
[1]
  Activity: Non-toxic
[2]
  Activity: 1.1 g
[3]
  T/C: 153%
[4]
  Activity: -1 g
[5]
  EC50: 0.22 µg/mL (≈ 0.586 µM)
[6]
  T/C: 171%
[7]
  T/C: 115%
[8]
  Activity: Non-toxic
[9]
  Activity: 0.9 g
[10]
  T/C: 122%
[11]
  Activity: -1.5 g
[12]
  Activity: Non-toxic
[13]
  Activity: -1.5 g
[14]
  Activity: -3.4 g
[15]
  Activity: Toxic
[16]
  Activity: 0.1 g
[17]
  Activity: Toxic
[18]
  Activity: Non-toxic
[19]
  T/C: 48%
[20]
  Activity: 0 g
[21]
  T/C: 107%
[22]
  Activity: 0.1 g
[23]
  Activity: Non-toxic
[24]
  Activity: -2 g
[25]
  Activity: Non-toxic
[26]
  Activity: -0.3 g
[27]
  T/C: 145%
[28]
  T/C: 118%
[29]
  Activity: Non-toxic
[30]
  T/C: 146%
[31]
  Activity: -3.3 g
